# Experimental data gathered from unrelated publications.
# Target: Serine/threonine-protein kinase haspin (HASPIN, Homo sapiens, UniProt Q8TF76)
# Sequence (Q8TF76 1-798, as in one of the studies): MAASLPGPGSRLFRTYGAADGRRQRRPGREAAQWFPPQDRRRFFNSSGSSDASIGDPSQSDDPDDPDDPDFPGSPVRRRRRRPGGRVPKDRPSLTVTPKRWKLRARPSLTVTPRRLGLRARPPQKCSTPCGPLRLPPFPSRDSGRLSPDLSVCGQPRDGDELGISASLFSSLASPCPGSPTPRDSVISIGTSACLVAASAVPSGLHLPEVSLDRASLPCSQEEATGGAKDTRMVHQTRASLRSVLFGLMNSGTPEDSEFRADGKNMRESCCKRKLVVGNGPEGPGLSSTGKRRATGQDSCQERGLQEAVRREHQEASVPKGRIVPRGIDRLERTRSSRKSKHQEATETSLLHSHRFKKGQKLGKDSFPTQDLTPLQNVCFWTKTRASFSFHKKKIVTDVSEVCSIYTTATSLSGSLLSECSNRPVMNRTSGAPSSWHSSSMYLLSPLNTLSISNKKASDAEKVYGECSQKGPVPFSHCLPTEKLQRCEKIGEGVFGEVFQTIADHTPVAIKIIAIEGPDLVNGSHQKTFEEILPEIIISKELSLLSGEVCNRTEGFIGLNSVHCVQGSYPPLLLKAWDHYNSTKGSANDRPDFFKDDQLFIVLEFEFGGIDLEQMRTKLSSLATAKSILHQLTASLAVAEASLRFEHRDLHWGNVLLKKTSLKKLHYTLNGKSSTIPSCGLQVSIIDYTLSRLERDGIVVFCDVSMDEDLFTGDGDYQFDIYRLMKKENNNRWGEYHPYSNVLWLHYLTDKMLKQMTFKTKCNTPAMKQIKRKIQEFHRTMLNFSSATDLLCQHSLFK
Structure (SMILES),effect on,action,technique,concentration,endpoint,result
N#CC1(c2ccccn2)CCN(Cc2cc(C(=O)O)c(=O)n3ccccc23)CC1,cell-free assay,,competition with immobilised ligand,1 µM,remaining binding,100%
O=c1[nH]c2ccccc2n1C1CCN(Cc2ccc(-c3[nH]c4cc5ncnc5cc4nc3-c3ccccc3)cc2)CC1,cell-free assay,,,0.5 µM,remaining signal,106%
Cn1cc(-c2cc(F)cc(N3CCn4c(cc5c4CCCC5)C3=O)c2CO)cc(Nc2ccc(N3CCN(C4COC4)CC3)cn2)c1=O,enzyme activity,inhibitor,,0.1 µM,inhibition,8%
Nc1ncc(-c2nc(N3CCOCC3)nc(N3CCOCC3)n2)c(C(F)F)n1,binding,,competition with immobilised ligand,10 µM,remaining binding,71%
CC(C)(C)c1cc(C=C(C#N)C#N)cc(Br)c1O,enzyme activity,inhibitor,,0.5 µM,remaining activity,67.2%
Cn1cncc1[C@](O)(COc1ccc(C#N)cc1-c1ccc(OC(F)(F)F)cc1)c1ccc(C#N)cc1,cell-free assay,,competition with immobilised ligand,1 µM,remaining binding,100%
C#Cc1n[nH]c2c(-c3cn(C(C)c4ccccn4)c(=O)[nH]c3=O)cc(F)cc12 (stereo not shown),enzyme activity,inhibitor,,1 µM,inhibition,18.9%
Cn1cc(-c2cccc(N3CCc4c(sc5c4CC(C)(C)C5)C3=O)c2CO)cc(Nc2ccncn2)c1=O,enzyme activity,inhibitor,,1 µM,inhibition,-1%
C#Cc1n[nH]c2c(-c3cn([C@@H](C)c4ccccc4)c(=O)[nH]c3=O)cc(F)cc12,enzyme activity,inhibitor,,0.1 µM,inhibition,-5.9%
COc1ncccc1-c1cnn2ccc(N3CCN(C(=O)OC(C)C)CC3)nc12,binding,,competition with immobilised ligand,1 µM,remaining binding,80%
